Laboratory results from ChEMBL document CHEMBL1121839, “Synthesis of spiro[isobenzofuran-1(3H),4'-piperidines] as potential central nervous system agents. 6. Synthesis, 13C NMR, and biological evaluation of cis- and trans-4-amino-3'-arylspiro[cyclohexane-1,1'(3'H)-isobenzofuran] derivatives” (1981).

Legend:
Assay type in all cases: functional
Mus musculus = assay: Inhibition of tetrabenazine-induced ptosis in mice following i.p. administration.; details: ip
In short: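 Male CD-1 mice, groups of five, received compound i.p.; tetrabenazine methanesulfonate 40 mg/kg i.p. followed 30 min later. After another 30 min, mice were housed singly and ptosis was scored (eyes closed 2, half open 1, open 0). ED50 and 95% confidence intervals came from linear regression of ptosis scores.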

Rattus norvegicus [1] = assay: Percent potentiation of L-5-hydroxytryptophan-induced seizures (head-twitching) at 10 mg/kg i.p. in rats; details: route intraperitoneal
In short: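 Male Wistar rats, groups of six, got pargyline HCl 75 mg/kg s.c. 4 h before testing and test drug i.p. (10 mL/kg) 30 min before. L-5-hydroxytryptophan 1 mg/kg i.p. in distilled water was then given. Rats were observed 5 min later for head motion and coarse tremors; continuous forelimb clonus counted as potentiation, normalized as percent versus vehicle control.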

Rattus norvegicus [2] = assay: Effective concentration required for potentiation of L-5-hydroxytryptophan-induced seizures (head-twitching) in rats (administered intraperitoneally); details: ip
In short: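 Male Wistar rats, groups of six, pretreated with pargyline HCl 75 mg/kg sc 4 h before testing. Test drug given ip (10 mL/kg) 30 min before testing, then L-5-hydroxytryptophan 1 mg/kg ip in distilled water. Head motion and coarse tremors were scored 5 min later, with continuous forelimb clonus counted as potentiation. Results are expressed as normalized percent potentiation versus vehicle control.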

Compound | ED50 (Mus musculus) [mg/kg] | Potentiation (Rattus norvegicus [1]) [%] | ED50 (Rattus norvegicus [2]) [mg/kg]
CN(C)[C@H]1CC[C@]2(CC1)OCc1ccccc12 | > 20 | 0 | 
CC1O[C@]2(CC[C@@H](N(C)C)CC2)c2ccccc21 (stereo not given in full) | 20 | 0 | 
CN[C@H]1CC[C@]2(CC1)OC(c1ccc(Cl)cc1)c1ccccc12 (stereo not given in full) | > 20 | 0 | 
CCCC1(c2ccccc2)O[C@]2(CC[C@@H](N(C)C)CC2)c2ccccc21 (stereo not given in full) | > 20 | 0 | 
CN(C)[C@H]1CC[C@@]2(CC1)OC(c1ccccc1)c1ccccc12 (stereo not given in full) | > 20 | 0 | 
CN[C@H]1CC[C@]2(CC1)OC(c1ccccc1)c1ccccc12 (stereo not given in full) | 2 | 0 | 
CN[C@H]1CC[C@]2(CC1)OC(c1ccc(F)cc1)c1ccccc12 (stereo not given in full) | 20 | 0 | 
CN[C@H]1CC[C@@]2(CC1)OC(c1ccccc1)c1ccccc12 (stereo not given in full) | > 20 | 50 | 
CN[C@H]1CC[C@]2(CC1)OC(c1ccccc1C)c1ccccc12 (stereo not given in full) | > 20 | 50 | 
Cc1ccccc1C1O[C@]2(CC[C@@H](N(C)C)CC2)c2ccccc21 (stereo not given in full) | > 20 | 0 | 
Cc1ccc(C2O[C@]3(CC[C@@H](N(C)C)CC3)c3ccccc32)cc1 (stereo not given in full) | > 20 | 33 | 
CCC1(c2ccccc2)O[C@]2(CC[C@@H](N(C)C)CC2)c2ccccc21 (stereo not given in full) | > 20 | 0 | 
CN(C)[C@H]1CC[C@]2(CC1)OC(c1ccc(Cl)cc1)c1ccccc12 (stereo not given in full) | > 20 | 0 | 
CN(C)[C@H]1CC[C@]2(CC1)OC(c1ccc(F)cc1)c1ccccc12 (stereo not given in full) | 8.4 | 50 | 
CN(C)[C@H]1CC[C@]2(CC1)OC(c1ccccc1)c1ccccc12 (stereo not given in full) | 3.7 | 50 | 
CN(C)[C@H]1CC[C@]2(CC1)OC(C)(c1ccccc1)c1ccccc12 (stereo not given in full) | > 20 | 0 | 
CN(C)CCC=C1c2ccccc2CCc2ccccc21 [AMITRIPTYLINE] | 1.5 |  | 7.1
CNCCCN1c2ccccc2CCc2ccccc21 [DESIPRAMINE] | 0.3 |  | 
